Test results reported in ChEMBL document CHEMBL4118248, “Small Molecule Proprotein Convertase Subtilisin/Kexin Type 9 (PCSK9) Inhibitors: Hit to Lead Optimization of Systemic Agents” (J Med Chem, 2018).

Experiments:
[1] = Lipophilicity, log D of the compound by shake flask method; format: physicochemical; conditions: octanol/water
Method in brief: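 LogD measured by the shake-flask method.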

[2] = Apparent permeability in RRCK cells; format: ADME, cell-based, Canis lupus familiaris, MDCKII-LE; conditions: dog, MDCK
Method in brief: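 Passive permeability measured in RRCK cells, a modified Madin-Darby canine kidney line; Papp reported in 10^-6 cm/s.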

[3] = Intrinsic clearance in human liver microsomes; format: ADME, microsome; conditions: read-out: CLH
80S Ribosome [4] = test: Binding affinity to 80S ribosome in human HuH7 cells harboring pCMV-truncated human PCSK9 (1 to 152 residues)-proLuc assessed as inhibition of PCSK9 mRNA translation after overnight incubation by luciferase reporter gene assay; format: cell-based; conditions: huh-7
Method in brief: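 Huh7 cells stably carry human PCSK9 prodomain (aa 1-152) fused to firefly luciferase (aa 2-550) in pcDNA3.1, kept under 900 µg/mL Geneticin. Plated 10,000/well in phenol red-free DMEM/10% FBS and left 4 h, then compound added (top final 20 µM, 0.5% DMSO). Incubated overnight at 37 °C, luminescence read with SteadyGlo.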

[5] = Permeability from apical to basolateral side in MDCK cells harboring MDR1; format: ADME, cell-based, Canis lupus familiaris; conditions: dog, read-out: permeability
Method in brief: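 Bidirectional permeability across MDR1-transfected MDCK monolayers, apical-to-basolateral and basolateral-to-apical; Papp reported in 10^-6 cm/s.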

Cytochrome P450 1A2 = molecular target: T1, Cytochrome P450 1A2 (Homo sapiens, UniProt P05177); test: Inhibition of CYP1A2 (unknown origin); format: ADME
T1 sequence (P05177 whole entry): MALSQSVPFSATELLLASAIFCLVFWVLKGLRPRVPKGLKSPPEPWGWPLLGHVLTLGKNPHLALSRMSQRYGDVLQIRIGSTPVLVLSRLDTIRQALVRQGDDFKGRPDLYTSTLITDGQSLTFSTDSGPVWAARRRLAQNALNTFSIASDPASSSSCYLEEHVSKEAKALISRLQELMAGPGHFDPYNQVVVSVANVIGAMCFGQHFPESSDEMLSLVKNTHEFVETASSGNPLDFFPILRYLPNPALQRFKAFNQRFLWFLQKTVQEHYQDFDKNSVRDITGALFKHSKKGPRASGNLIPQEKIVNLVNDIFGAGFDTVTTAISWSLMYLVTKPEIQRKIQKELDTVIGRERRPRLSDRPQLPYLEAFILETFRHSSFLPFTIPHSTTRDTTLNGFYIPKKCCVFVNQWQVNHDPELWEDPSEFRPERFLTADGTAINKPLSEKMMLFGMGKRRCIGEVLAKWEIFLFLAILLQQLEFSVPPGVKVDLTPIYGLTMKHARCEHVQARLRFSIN
Method in brief: (§1)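 Inhibition of CYP1A2, 2D6, 2C9 and 3A4 reported as IC50, or as percent inhibition at 3 µM.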

Cytochrome P450 2D6 = Cytochrome P450 2D6 (Homo sapiens, UniProt P10635); test: Inhibition of CYP2D6 (unknown origin); format: ADME; method in brief: as §1
Cytochrome P450 2D6, sequence (P10635 whole entry): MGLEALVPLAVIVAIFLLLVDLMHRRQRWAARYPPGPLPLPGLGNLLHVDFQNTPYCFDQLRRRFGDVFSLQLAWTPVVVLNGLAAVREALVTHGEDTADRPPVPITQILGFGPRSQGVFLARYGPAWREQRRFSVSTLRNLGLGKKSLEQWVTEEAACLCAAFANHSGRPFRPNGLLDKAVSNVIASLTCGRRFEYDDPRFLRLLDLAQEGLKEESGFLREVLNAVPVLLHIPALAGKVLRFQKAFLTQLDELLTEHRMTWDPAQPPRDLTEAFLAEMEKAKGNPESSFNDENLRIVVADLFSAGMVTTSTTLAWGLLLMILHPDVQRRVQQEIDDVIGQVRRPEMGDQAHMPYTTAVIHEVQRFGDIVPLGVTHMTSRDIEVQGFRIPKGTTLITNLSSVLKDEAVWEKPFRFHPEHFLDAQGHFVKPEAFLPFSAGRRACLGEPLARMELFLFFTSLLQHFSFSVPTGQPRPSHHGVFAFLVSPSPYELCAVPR

Cytochrome P450 2C9 = Cytochrome P450 2C9 (Homo sapiens, UniProt P11712); test: Inhibition of CYP2C9 (unknown origin); format: ADME; method in brief: as §1
Cytochrome P450 2C9, sequence (P11712 whole entry): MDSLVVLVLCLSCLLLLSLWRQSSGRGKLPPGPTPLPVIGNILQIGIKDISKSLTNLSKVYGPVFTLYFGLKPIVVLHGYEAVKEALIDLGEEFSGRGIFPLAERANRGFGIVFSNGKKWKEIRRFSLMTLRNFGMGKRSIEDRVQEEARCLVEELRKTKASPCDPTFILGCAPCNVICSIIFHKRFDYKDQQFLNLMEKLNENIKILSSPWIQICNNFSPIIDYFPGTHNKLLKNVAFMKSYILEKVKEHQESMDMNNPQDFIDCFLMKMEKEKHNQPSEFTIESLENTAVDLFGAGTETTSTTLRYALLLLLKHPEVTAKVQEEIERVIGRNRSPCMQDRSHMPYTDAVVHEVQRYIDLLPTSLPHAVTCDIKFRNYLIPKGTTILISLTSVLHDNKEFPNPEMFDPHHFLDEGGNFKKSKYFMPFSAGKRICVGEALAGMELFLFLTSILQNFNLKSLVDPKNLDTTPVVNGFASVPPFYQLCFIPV

Cytochrome P450 3A4 = Cytochrome P450 3A4 (Homo sapiens, UniProt P08684); test: Inhibition of CYP3A4 (unknown origin); format: ADME; method in brief: as §1
Cytochrome P450 3A4, sequence (P08684 whole entry): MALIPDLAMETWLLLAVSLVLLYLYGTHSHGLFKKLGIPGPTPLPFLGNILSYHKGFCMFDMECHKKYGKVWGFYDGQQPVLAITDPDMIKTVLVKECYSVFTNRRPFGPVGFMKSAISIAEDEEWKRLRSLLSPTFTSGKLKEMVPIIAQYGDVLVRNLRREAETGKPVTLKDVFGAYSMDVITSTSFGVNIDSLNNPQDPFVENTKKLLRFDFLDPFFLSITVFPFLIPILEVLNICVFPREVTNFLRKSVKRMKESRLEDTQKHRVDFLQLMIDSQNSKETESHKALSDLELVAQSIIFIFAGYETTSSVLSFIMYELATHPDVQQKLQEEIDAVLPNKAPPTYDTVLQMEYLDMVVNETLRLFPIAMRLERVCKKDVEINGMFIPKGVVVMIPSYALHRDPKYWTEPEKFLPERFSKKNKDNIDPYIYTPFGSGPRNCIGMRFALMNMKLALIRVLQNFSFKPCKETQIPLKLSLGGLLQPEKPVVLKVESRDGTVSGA

[6] = Cytotoxicity against human CD34-positive hematopoietic progenitor cells assessed as reduction in cell viability after 72 hrs by CellTiter-Glo assay; format: cell-based
Rattus norvegicus [7] = test: Reduction in LDL cholesterol level in Crl:CD(SD) rat at 50 mg/kg/day, po daily via gavage for 14 days measured on day 15 post last dose relative to control; format: functional; design: scale not given: the % may be the effect or the level left
Rattus norvegicus [8] = test: Toxicity in Crl:CD(SD) rat assessed as decrease in hematocrit and hemoglobin level at 50 mg/kg/day, po daily via gavage for 14 days measured on day 15 post last dose relative to control; format: organism-based; design: scale not given: the % may be the effect or the level left; conditions: in vivo, 336 h
Rattus norvegicus [9] = test: Toxicity in Crl:CD(SD) rat assessed as decrease in total nucleated cell count at 50 mg/kg/day, po daily via gavage for 14 days measured on day 15 post last dose relative to control; format: organism-based; design: scale not given: the % may be the effect or the level left; conditions: in vivo, 336 h
Rattus norvegicus [10] = test: Toxicity in Crl:CD(SD) rat assessed as decrease in absolute maturing erythroid cells at 50 mg/kg/day, po daily via gavage for 14 days measured on day 15 post last dose relative to control; format: organism-based; design: scale not given: the % may be the effect or the level left; conditions: in vivo, 336 h
Rattus norvegicus [11] = test: Toxicity in Crl:CD(SD) rat assessed as decrease in total erythroid cells at 50 mg/kg/day, po daily via gavage for 14 days measured on day 15 post last dose relative to control; format: organism-based; design: scale not given: the % may be the effect or the level left; conditions: in vivo, 336 h
Rattus norvegicus [12] = test: Toxicity in Crl:CD(SD) rat assessed as decrease in WBC at 50 mg/kg/day, po daily via gavage for 14 days measured on day 15 post last dose relative to control; format: organism-based; design: scale not given: the % may be the effect or the level left; conditions: in vivo, 336 h
Rattus norvegicus [13] = test: Toxicity in Crl:CD(SD) rat assessed as decrease in lymphocytes at 50 mg/kg/day, po daily via gavage for 14 days measured on day 15 post last dose relative to control; format: organism-based; design: scale not given: the % may be the effect or the level left; conditions: in vivo, 336 h
Rattus norvegicus [14] = test: Toxicity in Crl:CD(SD) rat assessed as decrease in monocytes at 50 mg/kg/day, po daily via gavage for 14 days measured on day 15 post last dose relative to control; format: organism-based; design: scale not given: the % may be the effect or the level left; conditions: in vivo, 336 h
Rattus norvegicus [15] = test: Toxicity in Crl:CD(SD) rat assessed as decrease in eosinophils at 50 mg/kg/day, po daily via gavage for 14 days measured on day 15 post last dose relative to control; format: organism-based; design: scale not given: the % may be the effect or the level left; conditions: in vivo, 336 h
Rattus norvegicus [16] = test: Toxicity in Crl:CD(SD) rat assessed as decrease in helper T cells at 50 mg/kg/day, po daily via gavage for 14 days measured on day 15 post last dose relative to control; format: organism-based; design: scale not given: the % may be the effect or the level left; conditions: in vivo, 336 h
Rattus norvegicus [17] = test: Toxicity in Crl:CD(SD) rat assessed as decrease in cytotoxic T cells at 50 mg/kg/day, po daily via gavage for 14 days measured on day 15 post last dose relative to control; format: organism-based; design: scale not given: the % may be the effect or the level left; conditions: in vivo, 336 h
Rattus norvegicus [18] = test: Toxicity in Crl:CD(SD) rat assessed as decrease in B cells at 50 mg/kg/day, po daily via gavage for 14 days measured on day 15 post last dose relative to control; format: organism-based; design: scale not given: the % may be the effect or the level left; conditions: in vivo, 336 h
Rattus norvegicus [19] = test: Toxicity in Crl:CD(SD) rat assessed as single cell necrosis in crypt cells in ileum at 50 mg/kg/day, po daily via gavage for 14 days measured on day 15 post last dose; format: organism-based; conditions: in vivo, 336 h
Rattus norvegicus [20] = test: Toxicity in Crl:CD(SD) rat at 5 to 15 mg/kg/day, po daily via gavage for 14 days measured on day 15 post last dose; format: organism-based; conditions: in vivo, 336 h
Rattus norvegicus [21] = test: Toxicity in Crl:CD(SD) rat assessed as discolored/mottled liver at 50 mg/kg/day, po daily via gavage for 14 days measured on day 15 post last dose; format: organism-based; conditions: in vivo, 336 h
Method in brief: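 Male rats, 5 per group, given vehicle or compound at 50 mg/kg/day by oral gavage for 14 days. Mortality, clinical signs and hematology monitored throughout. Necropsy on day 15 with microscopy of bone marrow, ileum, duodenum, jejunum and liver. Toxicokinetics at 1, 3, 6 and 24 h post-dose on day 14.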

[22] = Total plasma concentration in Crl:CD(SD) rat at 15 mg/kg/day, po daily via gavage for 14 days measured on day 14 post last dose up to 24 hrs; format: ADME, organism-based; conditions: in vivo
Rattus norvegicus [23] = test: Toxicity in Crl:CD(SD) rat at 15 mg/kg/day, po daily via gavage for 14 days; format: organism-based; conditions: in vivo, 336 h
80S Ribosome [24] = test: Binding affinity of [3H]PF-06446846 to human 80S ribosome

## O=C(c1ccc(-n2nnc3cccnc32)cc1)N(c1ncccc1Cl)[C@@H]1CCCNC1
[1]
  logD: 0.8
[2]
  Papp: 15 ×10⁻⁶ cm/s
[3]
  microsomal CLint: 9.7 µL/min/mg
80S Ribosome [4]
  IC50: 0.38 µM
[5]
  Papp A→B: 1.5 ×10⁻⁶ cm/s
Cytochrome P450 1A2
  IC50: > 30 µM
Cytochrome P450 2D6
  IC50: > 30 µM
Cytochrome P450 2C9
  IC50: > 30 µM
Cytochrome P450 3A4
  IC50: > 30 µM
[6]
  IC50: 2.7 µM
Rattus norvegicus [7]
  Activity: 58%
Rattus norvegicus [8]
  Activity: 9 to 10%
Rattus norvegicus [9]
  Activity: 30%
Rattus norvegicus [10]
  Activity: 48%
Rattus norvegicus [11]
  Activity: 46%
Rattus norvegicus [12]
  Activity: 52%
Rattus norvegicus [13]
  Activity: 54%
Rattus norvegicus [14]
  Activity: 63%
Rattus norvegicus [15]
  Activity: 54%
Rattus norvegicus [16]
  Activity: 54%
Rattus norvegicus [17]
  Activity: 54.5%
Rattus norvegicus [18]
  Activity: 58%
Rattus norvegicus [19]
  Activity: Toxic
Rattus norvegicus [20]
  Activity: Non-Toxic
Rattus norvegicus [21]
  Activity: Toxic
[22]
  concentration: 2420 nM
Rattus norvegicus [23]
  NOAEL: 478 nM
80S Ribosome [24]
  Ki: 7 µM
